Reference: ChEMBL document CHEMBL4270612, “Discovery of dual GyrB/ParE inhibitors active against Gram-negative bacteria” (Eur J Med Chem, 2018)
In brackets after ≈: the same amount, converted by molar mass.

How the values were obtained:
DNA gyrase subunit B = DNA gyrase subunit B (Escherichia coli, UniProt P0AES6); test: Inhibition of Escherichia coli GyrB (1 to 220 residues) expressed in Escherichia coli BL21(DE3)
[1] = target: DNA topoisomerase 4 subunit B (Escherichia coli K-12, UniProt P20083); test: Inhibition of Escherichia coli ParE
Sequence of DNA topoisomerase 4 subunit B (P20083 whole entry): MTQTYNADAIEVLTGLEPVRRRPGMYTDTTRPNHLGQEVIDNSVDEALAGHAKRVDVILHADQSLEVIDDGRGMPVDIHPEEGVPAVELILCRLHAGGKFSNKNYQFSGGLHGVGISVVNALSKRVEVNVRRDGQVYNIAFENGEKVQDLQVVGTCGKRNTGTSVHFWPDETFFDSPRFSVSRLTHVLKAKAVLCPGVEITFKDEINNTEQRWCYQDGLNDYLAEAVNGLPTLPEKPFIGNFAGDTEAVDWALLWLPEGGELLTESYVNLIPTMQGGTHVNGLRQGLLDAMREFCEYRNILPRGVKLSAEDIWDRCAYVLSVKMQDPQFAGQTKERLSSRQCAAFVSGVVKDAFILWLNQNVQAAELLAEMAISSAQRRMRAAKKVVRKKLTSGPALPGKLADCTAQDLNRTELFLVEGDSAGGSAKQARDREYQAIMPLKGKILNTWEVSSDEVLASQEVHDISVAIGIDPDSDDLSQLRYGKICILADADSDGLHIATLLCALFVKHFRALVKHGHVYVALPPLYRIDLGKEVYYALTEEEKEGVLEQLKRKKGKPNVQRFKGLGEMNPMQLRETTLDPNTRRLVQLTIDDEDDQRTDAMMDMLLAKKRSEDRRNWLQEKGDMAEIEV

Pseudomonas aeruginosa [2] = test: Antibacterial activity against Pseudomonas aeruginosa PAO1 after 24 hrs by broth microdilution method; assay type: functional; conditions: PAO1, 24 h
Outline: (§1)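 Broth microdilution per CLSI. Bacterial suspension adjusted to 1×10^6 CFU/mL in cation-adjusted Mueller–Hinton broth and mixed 1:1 with 2-fold serial compound dilutions. Final DMSO 2.5% v/v. Plates incubated at 35 °C with shaking at 140 rpm for 24 h.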

Pseudomonas aeruginosa [3] = test: Antibacterial activity against Pseudomonas aeruginosa harboring MexABCDXY deletion mutant after 24 hrs by broth microdilution method; assay type: functional
Outline: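 Broth microdilution per CLSI. Bacterial suspensions adjusted to 1×10^6 CFU/mL in cation-adjusted Mueller–Hinton broth, mixed 1:1 with 2-fold serial compound dilutions (final DMSO 2.5% v/v). Incubation 35 °C, 140 rpm, 24 h.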

Escherichia coli [4] = test: Antibacterial activity against Escherichia coli after 24 hrs by broth microdilution method; assay type: functional; outline: as §1
Escherichia coli [5] = test: Antibacterial activity against tolC deficient Escherichia coli after 24 hrs by broth microdilution method; assay type: functional
Outline: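 Broth microdilution per CLSI guidelines. Inoculum adjusted to 1×10^6 CFU/mL in cation-adjusted Mueller–Hinton broth, added 1:1 to 2-fold serial compound dilutions; final DMSO 2.5% v/v. Plates incubated 35 °C, 140 rpm, 24 h.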

[6] = Dissociation constant, acidic pKa of compound by pH metric method; assay type: physicochemical
Outline: (§2)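 Potentiometric (pH-metric) titration on an automated titrator, Gold Standard pH metric assay, run in triplicate.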

[7] = Dissociation constant, basic pKa of compound by pH metric method; assay type: physicochemical; outline: as §2
[8] = Growth inhibition of human A549 cells; assay type: cell-based
[9] = Dissociation constant, pKa of compound by pH metric method; assay type: physicochemical; outline: as §2

Compound	IC50 (DNA gyrase subunit B)	IC50 [1]	MIC (Pseudomonas aeruginosa [2])	MIC (Pseudomonas aeruginosa [3])	MIC (Escherichia coli [4])	MIC (Escherichia coli [5])	pKa [6]	pKa [7]	GI50 [8]	pKa [9]
CCNC(=O)Nc1cc(-c2nc(C(F)(F)F)cs2)c(-c2cc(C(=O)NS(C)(=O)=O)cnc2N2C3CCC2CN(C)C3)cn1	8 nM	9 nM	> 50 µg/mL	> 50 µg/mL	> 50 µg/mL	> 50 µg/mL	3.2	7.6		
CCNC(=O)Nc1cc(-c2nc(C(F)(F)F)cs2)c(-c2cc(C(=O)O)cnc2N2C3CCC2CN(C)C3)cn1	6 nM	8 nM	9 µg/mL (≈ 16 µM)	4.48 µg/mL (≈ 7.98 µM)	9 µg/mL (≈ 16 µM)	1.12 µg/mL (≈ 1.99 µM)	3.5	7.4	> 50000 nM	
CCNC(=O)Nc1cc(-c2nc(C(F)(F)F)cs2)c(-c2cc3ncccc3nc2N2CC3CCCC(C2)N3)cn1	14 nM	25 nM	> 60 µg/mL	0.55 µg/mL (≈ 0.967 µM)	9.09 µg/mL (≈ 16 µM)	0.28 µg/mL (≈ 0.492 µM)			> 50000 nM	9.2
CCNC(=O)Nc1cc(-c2nc(C(F)(F)F)cs2)c(-c2cc(-c3nnn[nH]3)cnc2N2C3CCC2CN(C)C3)cn1	9 nM	4 nM	> 50 µg/mL	> 50 µg/mL	> 50 µg/mL	36 µg/mL (≈ 61.5 µM)	3.6	7.8		
